Experimental data published in ChEMBL document CHEMBL4689842, “EUbOPEN Chemogenomics Library wave 1” (2021).

Tested on: HEK-293T
Test: Multiplex assay against HEK293T;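 as to Population Tubulin-Different-Phenotype (%): share of the cells with healthy nuclei that show this phenotype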
Assay type: toxicity, cell-based
Conditions: human
Outline: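 Cells stained live at seeding with Hoechst33342, BioTracker Green Microtubule Cytoskeleton Dye, MitoTracker Red and Annexin V Alexa Fluor 680 were imaged on a CQ1 microscope at 37°C and 5% CO2 after compound addition. Their classification by CellPathfinder machine-learning gating ran from Hoechst high-intensity objects versus normal cells, to healthy, pyknosed or fragmented nuclei among normal cells, to mitotic or apoptotic among pyknosed cells. Tubulin, mitochondrial-mass and membrane-permeability phenotypes are per cents of healthy-nucleus cells.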

[1] = 12 h, 1 µM, compound concentration 1 uM, replicate 1
[2] = 12 h, 1 µM, compound concentration 1 uM, replicate 2
[3] = 12 h, 10 µM, compound concentration 10 uM, replicate 1
[4] = 12 h, 10 µM, compound concentration 10 uM, replicate 2
[5] = 24 h, 1 µM, compound concentration 1 uM, replicate 1
[6] = 24 h, 1 µM, compound concentration 1 uM, replicate 2
[7] = 24 h, 10 µM, compound concentration 10 uM, replicate 1
[8] = 24 h, 10 µM, compound concentration 10 uM, replicate 2
[9] = 48 h, 1 µM, compound concentration 1 uM, replicate 1
[10] = 48 h, 1 µM, compound concentration 1 uM, replicate 2
[11] = 48 h, 10 µM, compound concentration 10 uM, replicate 1
[12] = 48 h, 10 µM, compound concentration 10 uM, replicate 2

SMILES: CCN1CCN(Cc2ccc(Nc3ncc(F)c(-c4cc(F)c5nc(C)n(C(C)C)c5c4)n3)nc2)CC1.CS(=O)(=O)O
- Population Apoptotic (%) [1]: 60%
- Population Fragmented Nuclei (%) [1]: 17%
- Population Healthy Nuclei (%) [1]: 19%
- Population Hoechst High Intensity Objects (%) [1]: 17%
- Population Membrane Permeable-Phenotype (%) [1]: 0%
- Population Mitochondria Different-Phenotype (%) [1]: 94%
- Population Mitotic Cells (%) [1]: 40%
- Population Normal (%) [1]: 82%
- Population Pyknosed Nuclei (%) [1]: 63%
- Population Tubulin-Different-Phenotype (%) [1]: 92%
- Total Cell Count [1]: 249
- Population Apoptotic (%) [2]: 40%
- Population Fragmented Nuclei (%) [2]: 7%
- Population Healthy Nuclei (%) [2]: 27%
- Population Hoechst High Intensity Objects (%) [2]: 4%
- Population Membrane Permeable-Phenotype (%) [2]: 14%
- Population Mitochondria Different-Phenotype (%) [2]: 83%
- Population Mitotic Cells (%) [2]: 59%
- Population Normal (%) [2]: 95%
- Population Pyknosed Nuclei (%) [2]: 64%
- Population Tubulin-Different-Phenotype (%) [2]: 81%
- Total Cell Count [2]: 181
- Population Apoptotic (%) [3]: 74%
- Population Fragmented Nuclei (%) [3]: 14%
- Population Healthy Nuclei (%) [3]: 1%
- Population Hoechst High Intensity Objects (%) [3]: 25%
- Population Membrane Permeable-Phenotype (%) [3]: 0%
- Population Mitochondria Different-Phenotype (%) [3]: 33%
- Population Mitotic Cells (%) [3]: 25%
- Population Normal (%) [3]: 74%
- Population Pyknosed Nuclei (%) [3]: 84%
- Population Tubulin-Different-Phenotype (%) [3]: 66%
- Total Cell Count [3]: 289
- Population Apoptotic (%) [4]: 62%
- Population Fragmented Nuclei (%) [4]: 12%
- Population Healthy Nuclei (%) [4]: 25%
- Population Hoechst High Intensity Objects (%) [4]: 21%
- Population Membrane Permeable-Phenotype (%) [4]: 2%
- Population Mitochondria Different-Phenotype (%) [4]: 79%
- Population Mitotic Cells (%) [4]: 37%
- Population Normal (%) [4]: 79%
- Population Pyknosed Nuclei (%) [4]: 62%
- Population Tubulin-Different-Phenotype (%) [4]: 97%
- Total Cell Count [4]: 219
- Population Apoptotic (%) [5]: 63%
- Population Fragmented Nuclei (%) [5]: 19%
- Population Healthy Nuclei (%) [5]: 32%
- Population Hoechst High Intensity Objects (%) [5]: 18%
- Population Membrane Permeable-Phenotype (%) [5]: 0%
- Population Mitochondria Different-Phenotype (%) [5]: 100%
- Population Mitotic Cells (%) [5]: 36%
- Population Normal (%) [5]: 81%
- Population Pyknosed Nuclei (%) [5]: 47%
- Population Tubulin-Different-Phenotype (%) [5]: 95%
- Total Cell Count [5]: 253
- Population Apoptotic (%) [6]: 51%
- Population Fragmented Nuclei (%) [6]: 5%
- Population Healthy Nuclei (%) [6]: 45%
- Population Hoechst High Intensity Objects (%) [6]: 5%
- Population Membrane Permeable-Phenotype (%) [6]: 2%
- Population Mitochondria Different-Phenotype (%) [6]: 88%
- Population Mitotic Cells (%) [6]: 48%
- Population Normal (%) [6]: 94%
- Population Pyknosed Nuclei (%) [6]: 48%
- Population Tubulin-Different-Phenotype (%) [6]: 94%
- Total Cell Count [6]: 201
- Population Apoptotic (%) [7]: 72%
- Population Fragmented Nuclei (%) [7]: 23%
- Population Healthy Nuclei (%) [7]: 0%
- Population Hoechst High Intensity Objects (%) [7]: 23%
- Population Membrane Permeable-Phenotype (%) [7]: 0%
- Population Mitochondria Different-Phenotype (%) [7]: 0%
- Population Mitotic Cells (%) [7]: 27%
- Population Normal (%) [7]: 76%
- Population Pyknosed Nuclei (%) [7]: 76%
- Population Tubulin-Different-Phenotype (%) [7]: 0%
- Total Cell Count [7]: 287
- Population Apoptotic (%) [8]: 79%
- Population Fragmented Nuclei (%) [8]: 4%
- Population Healthy Nuclei (%) [8]: 18%
- Population Hoechst High Intensity Objects (%) [8]: 21%
- Population Membrane Permeable-Phenotype (%) [8]: 3%
- Population Mitochondria Different-Phenotype (%) [8]: 93%
- Population Mitotic Cells (%) [8]: 20%
- Population Normal (%) [8]: 78%
- Population Tubulin-Different-Phenotype (%) [8]: 93%
- Total Cell Count [8]: 213
- Population Apoptotic (%) [9]: 58%
- Population Fragmented Nuclei (%) [9]: 29%
- Population Healthy Nuclei (%) [9]: 28%
- Population Hoechst High Intensity Objects (%) [9]: 17%
- Population Membrane Permeable-Phenotype (%) [9]: 0%
- Population Mitochondria Different-Phenotype (%) [9]: 81%
- Population Mitotic Cells (%) [9]: 41%
- Population Normal (%) [9]: 82%
- Population Pyknosed Nuclei (%) [9]: 42%
- Population Tubulin-Different-Phenotype (%) [9]: 89%
- Total Cell Count [9]: 254
- Population Apoptotic (%) [10]: 62%
- Population Fragmented Nuclei (%) [10]: 9%
- Population Healthy Nuclei (%) [10]: 65%
- Population Hoechst High Intensity Objects (%) [10]: 6%
- Population Membrane Permeable-Phenotype (%) [10]: 1%
- Population Mitochondria Different-Phenotype (%) [10]: 71%
- Population Mitotic Cells (%) [10]: 37%
- Population Normal (%) [10]: 93%
- Population Pyknosed Nuclei (%) [10]: 24%
- Population Tubulin-Different-Phenotype (%) [10]: 93%
- Total Cell Count [10]: 243
- Population Apoptotic (%) [11]: 80%
- Population Fragmented Nuclei (%) [11]: 27%
- Population Healthy Nuclei (%) [11]: 0%
- Population Hoechst High Intensity Objects (%) [11]: 27%
- Population Membrane Permeable-Phenotype (%) [11]: 100%
- Population Mitochondria Different-Phenotype (%) [11]: 100%
- Population Mitotic Cells (%) [11]: 19%
- Population Normal (%) [11]: 72%
- Population Pyknosed Nuclei (%) [11]: 72%
- Population Tubulin-Different-Phenotype (%) [11]: 0%
- Total Cell Count [11]: 291
- Population Apoptotic (%) [12]: 83%
- Population Fragmented Nuclei (%) [12]: 10%
- Population Healthy Nuclei (%) [12]: 11%
- Population Hoechst High Intensity Objects (%) [12]: 28%
- Population Membrane Permeable-Phenotype (%) [12]: 11%
- Population Mitochondria Different-Phenotype (%) [12]: 94%
- Population Mitotic Cells (%) [12]: 16%
- Population Normal (%) [12]: 71%
- Population Pyknosed Nuclei (%) [12]: 77%
- Population Tubulin-Different-Phenotype (%) [12]: 88%
- Total Cell Count [12]: 202
